Source: ChEMBL document CHEMBL3352325, “Synthesis and biological evaluation of novel aniline-derived asiatic acid derivatives as potential anticancer agents” (Eur J Med Chem, 2014)
Calls of active or inactive are those of the source. No cut-off for these calls is given here.

Experiments:
HeLa = test: Cytotoxicity against human HeLa cells after 48 hrs by MTT assay; format: functional, cell-based
How it was run: (§1)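 Cells grown in medium with 10% heat-inactivated FBS, 5% CO2, 37 °C. Compounds given in medium with 1% DMSO at 1.25–20 graded concentrations; 1% DMSO medium served as control. MTT (5 mg/mL) added, formazan dissolved in DMSO, absorbance read at 570/630 nm. Survival expressed relative to negative control. IC50 by Bliss method (n=5), at least three independent experiments, mean ± SD.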

HUVEC = test: Cytotoxicity against human HUVEC cells after 48 hrs by MTT assay; format: cell-based; how it was run: as §1
NCI-H460 = test: Cytotoxicity against human NCI-H460 cells after 48 hrs by MTT assay; format: functional, cell-based; conditions: NCI-H460, 48 h; how it was run: as §1
HepG2 [1] = test: Cytotoxicity against human HepG2 cells after 48 hrs by MTT assay; format: functional, cell-based; conditions: HepG2, 48 h; how it was run: as §1
[2] = Cytotoxicity against human SMMC-7404 cells after 48 hrs by MTT assay; format: functional, cell-based; conditions: SMMC-7404, 48 h; how it was run: as §1
MGC-803 = test: Cytotoxicity against human MGC803 cells after 48 hrs by MTT assay; format: functional, cell-based; conditions: MGC-803, 48 h; how it was run: as §1
HepG2 [3] = test: Induction of apoptosis in human HepG2 cells assessed as caspase-3 expression at 20 uM by qRT-PCR analysis; format: functional, cell-based; conditions: TDE = time-dependent effect
How it was run: (§2)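 Total RNA extracted from HepG2 cells […]. Transcripts quantified by real-time RT-PCR, with Ct values normalized to actin by the ΔCt method. Run in triplicate per group.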

HepG2 [4] = test: Cell cycle arrest in human HepG2 cells assessed as accumulation at G1 phase at 20 uM after 12 hrs using propidium iodide staining by flow cytometry (reference value: 41.51 %); format: functional
HepG2 [5] = test: Induction of apoptosis in human HepG2 cells assessed as condensation of nucleus using hoechst staining at 20 uM after 12 to 24 hrs by fluorescence microscopy; format: functional, cell-based
How it was run: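 HepG2 cells on coverslips treated at 20 µM for 12 or 24 h, with untreated 24 h control. Fixed in 4% paraformaldehyde for 10 min, then stained with Hoechst 33258 for 5 min. Nuclei viewed by fluorescence microscopy at 350 nm excitation and 460 nm emission.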

HepG2 [6] = test: Cell cycle arrest in human HepG2 cells assessed as accumulation at S phase at 20 uM after 12 hrs using propidium iodide staining by flow cytometry (reference value: 52.28 %); format: functional
HepG2 [7] = test: Induction of apoptosis in human HepG2 cells assessed as increase in caspase-3 level at 5 to 20 uM after 24 hrs by Western blot analysis; format: functional, cell-based
How it was run: (§3)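 HepG2 cells grown to 80–90% confluence, then kept 12 h in 0.1% FCS RPMI 1640. Exposed 24 h at 5, 10 or 20 µM. Cell extracts run on SDS-polyacrylamide gels, transferred to nitrocellulose and probed with primary antibodies against cytochrome c, Bax, Bcl-2, caspase-9, caspase-3 and cleaved PARP.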

HepG2 [8] = test: Induction of apoptosis in human HepG2 cells assessed as necrotic cells at 10 uM after 12 hrs by flow cytometry (reference value: 2.3 %); format: functional
How it was run: (§4)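 HepG2 cells treated 12 h at 10 or 20 µM, with untreated control. Stained with annexin V-FITC plus PI for 30 min at 25 °C in the dark. Quadrant percentages read by flow cytometry.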

HepG2 [9] = test: Induction of apoptosis in human HepG2 cells assessed as generation of intracellular ROS at 20 uM after 12 to 24 hrs by fluorescence microscopy; format: functional, cell-based
How it was run: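 HepG2 cells treated at 20 µM for 12 or 24 h, with untreated 24 h control. Loaded with 20 µM DCFH-DA in cell-free medium at 37 °C for 30 min in the dark, then washed in PBS. DCF fluorescence imaged by fluorescence microscopy at 485 nm excitation and 538 nm emission.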

HepG2 [10] = test: Cell cycle arrest in human HepG2 cells assessed as accumulation at S phase at 20 uM after 24 hrs using propidium iodide staining by flow cytometry (reference value: 52.28 %); format: functional
HepG2 [11] = test: Induction of apoptosis in human HepG2 cells assessed as change in morphology at 20 uM after 12 to 24 hrs using JC-1 staining by fluorescence microscopy; format: functional, cell-based
How it was run: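 HepG2 cells treated at 20 µM for 12 or 24 h, with untreated 24 h control. Incubated with JC-1 (5 µg/ml) at 37 °C for 20 min, rinsed in PBS. Green (515–545 nm) and red (570–600 nm) emission imaged by fluorescence microscopy; depolarization taken as a rise in green/red ratio.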

HepG2 [12] = test: Induction of apoptosis in human HepG2 cells assessed as early apoptotic cells at 10 uM after 12 hrs by flow cytometry (reference value: 2.1 %); format: functional; how it was run: as §4
HepG2 [13] = test: Induction of apoptosis in human HepG2 cells assessed as early apoptotic cells at 20 uM after 12 hrs by flow cytometry (reference value: 2.1 %); format: functional; how it was run: as §4
HepG2 [14] = test: Induction of apoptosis in human HepG2 cells assessed as necrotic cells at 20 uM after 12 hrs by flow cytometry (reference value: 2.3 %); format: functional; how it was run: as §4
HepG2 [15] = test: Cell cycle arrest in human HepG2 cells assessed as accumulation at G1 phase at 20 uM after 24 hrs using propidium iodide staining by flow cytometry (reference value: 41.51 %); format: functional
HepG2 [16] = test: Cell cycle arrest in human HepG2 cells assessed as accumulation at G2 phase at 20 uM after 24 hrs using propidium iodide staining by flow cytometry (reference value: 6.20 %); format: functional
HepG2 [17] = test: Induction of apoptosis in human HepG2 cells assessed as increase in Bax level after 24 hrs by Western blot analysis; format: functional, cell-based; how it was run: as §3
HepG2 [18] = test: Induction of apoptosis in human HepG2 cells assessed as increase in caspase-9 level at 5 to 20 uM after 24 hrs by Western blot analysis; format: functional, cell-based; how it was run: as §3
HepG2 [19] = test: Induction of apoptosis in human HepG2 cells after 12 hrs by flow cytometry; format: functional, cell-based; how it was run: as §4
HepG2 [20] = test: Induction of apoptosis in human HepG2 cells assessed as caspase-8 expression at 20 uM by qRT-PCR analysis; format: functional, cell-based; conditions: TDE = time-dependent effect; how it was run: as §2
HepG2 [21] = test: Induction of apoptosis in human HepG2 cells assessed as decrease in Bcl-2 level after 24 hrs by Western blot analysis; format: functional, cell-based; how it was run: as §3
HepG2 [22] = test: Induction of apoptosis in human HepG2 cells assessed as accumulation of cytochrome c in cytosol at 5 to 20 uM after 24 hrs by Western blot analysis; format: functional, cell-based; how it was run: as §3
HepG2 [23] = test: Induction of apoptosis in human HepG2 cells assessed as change in membrane integrity using acridine orange/ethidium bromide staining at 20 uM after 12 to 24 hrs by fluorescence microscopy; format: functional, cell-based
How it was run: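 HepG2 cells on coverslips treated with 20 µM in medium with 10% FBS for 12 or 24 h, with untreated 24 h control. Stained with AO/EB and examined by fluorescence microscopy: green = live, green-yellow = early apoptotic, orange = late apoptotic or necrotic.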

HepG2 [24] = test: Cell cycle arrest in human HepG2 cells assessed as accumulation at G2 phase at 20 uM after 12 hrs using propidium iodide staining by flow cytometry (reference value: 6.20 %); format: functional
HepG2 [25] = test: Induction of apoptosis in human HepG2 cells assessed as late apoptotic cells at 10 uM after 12 hrs by flow cytometry (reference value: 6.9 %); format: functional; how it was run: as §4
HepG2 [26] = test: Induction of apoptosis in human HepG2 cells assessed as late apoptotic cells at 20 uM after 12 hrs by flow cytometry (reference value: 6.9 %); format: functional; how it was run: as §4

C[C@H]1[C@H](C)CC[C@]2(C(=O)Nc3ccc(Br)c(F)c3)CC[C@]3(C)C(=CC(=O)[C@@H]4[C@@]5(C)C[C@@H](O)[C@H](O)[C@@](C)(CO)[C@@H]5CC[C@]43C)[C@H]12
IC50 (HeLa): 9.71 µM
IC50 (HUVEC): > 100 µM
IC50 (NCI-H460): 16.4 µM
IC50 (HepG2 [1]): 28.4 µM
IC50 [2]: 17.4 µM
IC50 (MGC-803): 16 µM

C[C@H]1[C@H](C)CC[C@]2(C(=O)Nc3ccc(F)c(Cl)c3)CC[C@]3(C)C(=CC(=O)[C@@H]4[C@@]5(C)C[C@@H](O)[C@H](O)[C@@](C)(CO)[C@@H]5CC[C@]43C)[C@H]12
IC50 (HeLa): 14.2 µM
IC50 (HUVEC): > 100 µM
IC50 (NCI-H460): 24.2 µM
IC50 (HepG2 [1]): 19.4 µM
IC50 [2]: 19.1 µM
IC50 (MGC-803): 14.1 µM

Cc1ccc(NC(=O)[C@]23CC[C@@H](C)[C@H](C)[C@H]2C2=CC(=O)[C@@H]4[C@@]5(C)C[C@@H](O)[C@H](O)[C@@](C)(CO)[C@@H]5CC[C@@]4(C)[C@]2(C)CC3)cc1Cl
IC50 (HeLa): 16 µM
IC50 (HUVEC): > 100 µM
IC50 (NCI-H460): 19.1 µM
IC50 (HepG2 [1]): 18.4 µM
IC50 [2]: 20.6 µM
IC50 (MGC-803): 20.1 µM

COc1cccc(NC(=O)[C@]23CC[C@@H](C)[C@H](C)[C@H]2C2=CC(=O)[C@@H]4[C@@]5(C)C[C@@H](O)[C@H](O)[C@@](C)(CO)[C@@H]5CC[C@@]4(C)[C@]2(C)CC3)c1
IC50 (HeLa): 17.8 µM
IC50 (HUVEC): > 100 µM
IC50 (NCI-H460): 23.1 µM
IC50 (HepG2 [1]): 8.89 µM
IC50 [2]: 23.5 µM
IC50 (MGC-803): 24.3 µM

C[C@H]1[C@H](C)CC[C@]2(C(=O)Nc3cccc(F)c3)CC[C@]3(C)C(=CC(=O)[C@@H]4[C@@]5(C)C[C@@H](O)[C@H](O)[C@@](C)(CO)[C@@H]5CC[C@]43C)[C@H]12
IC50 (HeLa): 28.2 µM
Activity (HepG2 [3]): tde
Activity (HepG2 [4]): 55.29%
Activity (HepG2 [5]): Active
Activity (HepG2 [6]): 38.62%
Activity (HepG2 [7]): Active
Activity (HepG2 [8]): 2.2%
Activity (HepG2 [9]): Active
Activity (HepG2 [10]): 28.86%
Activity (HepG2 [11]): Active
IC50 (HUVEC): > 100 µM
Activity (HepG2 [12]): 7.2%
Activity (HepG2 [13]): 25%
Activity (HepG2 [14]): 2.6%
IC50 (NCI-H460): 23.6 µM
Activity (HepG2 [15]): 65.58%
Activity (HepG2 [16]): 5.56%
Activity (HepG2 [17]): Dose-dependent effect
Activity (HepG2 [18]): Active
Activity (HepG2 [19]): Dose-dependent effect
Activity (HepG2 [20]): tde
Activity (HepG2 [21]): Dose-dependent effect
IC50 (HepG2 [1]): 5.97 µM
Activity (HepG2 [22]): Active
IC50 [2]: 14.1 µM
Activity (HepG2 [23]): Active
Activity (HepG2 [24]): 6.09%
Activity (HepG2 [25]): 6.6%
Activity (HepG2 [26]): 9%
IC50 (MGC-803): 14.3 µM
